Assay outcomes as filed in PubChem BioAssay.
Hck-Nef inh – human Hck-Nef kinase inhibition | Recombinant Hck-YEEI plus Nef, Z-Lyte FRET kinase assay | inhibition, % at 20 µM | hit rate 0.68% among 220,000 | P08631;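 active means Hck-Nef kinase inhibition above about 50%, limit read from the data; inactive means inhibition below that limit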
Runt-SMMHC FRET – inhibitors of human RUNX1 Runt domain binding to CBFb-SMMHC | inhibition, % at 20 µM | hit rate 0.74% among 220,000 | AID 1434 | Cerulean-Runt/Venus-CBFb-SMMHC FRET ratio 530/480, 1 h;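 active means mean inhibition across duplicate retests at 20 µM reaching about 50%, limit read from the data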;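 further: inhibitors lower the FRET ratio by blocking Runt binding to CBFb-SMMHC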
Target sequence (Q01196 whole entry, looked up, the tested form may be a part): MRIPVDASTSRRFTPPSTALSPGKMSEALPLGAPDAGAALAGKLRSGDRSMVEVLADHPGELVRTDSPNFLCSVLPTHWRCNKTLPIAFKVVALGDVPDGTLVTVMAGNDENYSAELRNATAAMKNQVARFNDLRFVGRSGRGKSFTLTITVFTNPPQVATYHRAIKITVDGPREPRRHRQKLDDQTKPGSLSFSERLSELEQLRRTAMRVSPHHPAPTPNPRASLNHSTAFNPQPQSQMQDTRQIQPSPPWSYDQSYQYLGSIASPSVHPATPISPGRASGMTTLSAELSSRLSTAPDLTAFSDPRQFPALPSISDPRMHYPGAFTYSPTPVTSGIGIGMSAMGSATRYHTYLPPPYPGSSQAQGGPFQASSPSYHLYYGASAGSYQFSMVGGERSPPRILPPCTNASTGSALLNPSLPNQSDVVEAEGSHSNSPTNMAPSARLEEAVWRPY
Target sequence (Q13951 whole entry, looked up, the tested form may be a part): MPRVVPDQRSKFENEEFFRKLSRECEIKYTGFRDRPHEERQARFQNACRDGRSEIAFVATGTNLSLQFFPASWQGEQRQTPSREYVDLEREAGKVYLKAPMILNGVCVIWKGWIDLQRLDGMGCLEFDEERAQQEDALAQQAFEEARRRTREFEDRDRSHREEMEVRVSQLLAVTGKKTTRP
RanGTP-Impb inh – disruptors of Ran-importin-beta complex formation – biochemical, FRET, CFP-Ran, YFP-importin-beta, homogeneous, primary screen | cell-free CFP-Ran/YFP-importin-beta FRET ratio | inhibition, % (test concentration not listed) | hit rate 1.1% among 300,000;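 active means more than half of the replicate wells show a fall in the fluorescence ratio signal beyond about 16%, limit read from the data, passing the limit was not always enough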
Runt-CBFb FRET – inhibitors of human RUNX1 Runt domain binding to CBFb; Q01196+Q13951; Cerulean-Runt/Venus-CBFb FRET ratio 530/480, 1 h; inhibition, % at 20 µM; hit rate 0.46% among 220,000; AID 1496;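 active means inhibition over about 50% at 20 µM in the single-dose screen, limit read from the data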
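Schedule: protein complex preformed 1 h, compound exposure 1 h, room temperature, dark; test system: Cerulean-labeled Runt domain protein; amount: 100 nM per protein; buffer or medium: Tris 50 mM pH 7.5, KCl, K2SO4, 0.01% BSA; read-out: loss of energy transfer signal; detection: FRET fluorescence; controls: 5 µM unlabeled CBFb as full-inhibition high control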
YIC counter – counter-screen for RanGTP-importin-beta inhibitors: YIC FRET probe. IC50, µM. hit rate 40% among 1,000. AID 435026. shares compounds with RanGTP-Impb inh. Purified YIC probe, intramolecular FRET ratio YFP/CFP;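 active means fitted half-maximal inhibitory concentration no more than tenfold above the top dose tested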
Hits are given with their value. In the library only some 1.8% were active in any assay of this set; here they are far more common.

For COCCCNC(=O)/C(C#N)=C/c1c(N2CCN(c3ccccc3)CC2)nc2ccccn2c1=O the results were RanGTP-Impb inh 26 and YIC counter 29.
For CC(C)Sc1nc(N2CCOCC2)c2c3c(sc2n1)COC(C)(C)C3 the results were Hck-Nef inh inactive, Runt-SMMHC FRET inactive, RanGTP-Impb inh 23, Runt-CBFb FRET inactive and YIC counter inactive.
Screening COc1ccc(N2CCN(C(=O)c3c(C)nn(-c4ccccc4)c3C)CC2)cc1 returned Hck-Nef inh inactive, Runt-SMMHC FRET inactive, RanGTP-Impb inh inactive and Runt-CBFb FRET inactive.
Screening COC(=O)c1c(NC(NC(=O)c2ccccc2)(C(F)(F)F)C(F)(F)F)sc2c1CCN(C)C2 returned Hck-Nef inh inactive, Runt-SMMHC FRET inactive, RanGTP-Impb inh 48, Runt-CBFb FRET inactive and YIC counter 40.
O=C(O)C1C2CCC(C2)C1C(=O)NCCc1cccc(Cl)c1 (configuration not stated) was read as RanGTP-Impb inh inactive.
COc1ccc2cc(C(N)=O)c(=Nc3ccc(C)cc3)oc2c1 was read as Hck-Nef inh inactive, Runt-SMMHC FRET inactive, RanGTP-Impb inh inactive and Runt-CBFb FRET inactive.
`Cc1ccc(N2NC(=O)/C(=C\c3cc4c(cc3[N+](=O)[O-])OCO4)C2=O)cc1C` gave Hck-Nef inh inactive, Runt-SMMHC FRET inactive, RanGTP-Impb inh 25, Runt-CBFb FRET inactive and YIC counter inactive.
For Cc1ccc(NC(=S)C2=C(O)c3ccccc3N(C)S2(=O)=O)cc1 the results were Hck-Nef inh inactive, Runt-SMMHC FRET inactive, RanGTP-Impb inh inactive and Runt-CBFb FRET inactive.
Screening Cc1ccc(C(=O)Nn2c(N)c(S(=O)(=O)c3ccc(C)cc3)c3nc4ccccc4nc32)cc1 returned Hck-Nef inh inactive, Runt-SMMHC FRET inactive, RanGTP-Impb inh inactive and Runt-CBFb FRET inactive.
CC1(C)CC(=O)C=C(NNC(=O)C2CCCCC2)C1 was read as Hck-Nef inh inactive, Runt-SMMHC FRET inactive, RanGTP-Impb inh 19, Runt-CBFb FRET inactive and YIC counter inactive.
Cc1cccc(Cn2c(N3CCN(C)CC3)nc3c2c(=O)n(C)c(=O)n3C)c1 was read as RanGTP-Impb inh inactive.
COc1ccc2c(c1)C(c1ccc(C)o1)=NNC(c1ccccc1)=N2 was read as Hck-Nef inh inactive, Runt-SMMHC FRET inactive, RanGTP-Impb inh inactive and Runt-CBFb FRET inactive.
Screening COCCCn1c(=N)c(C(=O)NCc2ccc3c(c2)OCO3)cc2c(=O)n3ccccc3nc21 returned Hck-Nef inh inactive, Runt-SMMHC FRET 172, RanGTP-Impb inh 36, Runt-CBFb FRET 79 and YIC counter 25.
Screening COc1ccc(CC(=O)N(CCC2=CCCCC2)c2c(N)n(Cc3ccccc3)c(=O)[nH]c2=O)cc1OC returned RanGTP-Impb inh inactive.
CCN(CC)CCCNC(=S)N(Cc1cccs1)Cc1cc2cc3c(cc2[nH]c1=O)OCCO3 was read as Hck-Nef inh inactive, Runt-SMMHC FRET inactive, RanGTP-Impb inh 22, Runt-CBFb FRET inactive and YIC counter inactive.
Screening Cc1oc2cc(O)ccc2c(=O)c1-c1nncn1-c1ccccc1 returned Hck-Nef inh inactive, Runt-SMMHC FRET 93, RanGTP-Impb inh 37, Runt-CBFb FRET inactive and YIC counter 14.
Screening Oc1ccc(/C=N/Nc2cc(N3CCOCC3)nc(N3CCOCC3)n2)cc1 returned Hck-Nef inh inactive, RanGTP-Impb inh 22 and YIC counter inactive.
Screening COc1ccc(CCNC(=O)c2cc3c(=O)n4ccccc4nc3n(CC3CCCO3)c2=N)cc1OC (configuration not stated) returned RanGTP-Impb inh 18 and YIC counter 27.
O=C(NCCc1c[nH]c2ccccc12)C(=O)NCC1OCCCN1S(=O)(=O)c1cc(F)ccc1F (configuration not stated) was read as Hck-Nef inh inactive, Runt-SMMHC FRET inactive, RanGTP-Impb inh inactive and Runt-CBFb FRET inactive.
`COc1ccc(NS(=O)(=O)c2cc(NC(=O)c3cccs3)ccc2N2CCOCC2)cc1` gave Hck-Nef inh inactive, Runt-SMMHC FRET inactive, RanGTP-Impb inh 15.6, Runt-CBFb FRET inactive and YIC counter inactive.
`CC(C)(C)C(=O)NC(=S)Nc1ccc(S(=O)(=O)Nc2nccs2)cc1` gave Hck-Nef inh inactive, Runt-SMMHC FRET inactive, RanGTP-Impb inh 17, Runt-CBFb FRET inactive and YIC counter inactive.
O=[N+]([O-])c1cccn2cc(-c3ccc(Br)cc3)nc12 was read as Hck-Nef inh inactive, Runt-SMMHC FRET inactive, RanGTP-Impb inh inactive and Runt-CBFb FRET inactive.
COc1ccc(-c2c(C)c3ccc(O)cc3oc2=O)cc1OC was read as RanGTP-Impb inh 20 and YIC counter 34.
CCc1cc(=O)oc2cc(OC(=O)c3ccco3)ccc12 was read as RanGTP-Impb inh inactive.
